Measured values as given in ChEMBL document CHEMBL4400543, “Identification and Characterization of AES-135, a Hydroxamic Acid-Based HDAC Inhibitor That Prolongs Survival in an Orthotopic Mouse Model of Pancreatic Cancer” (J Med Chem, 2019).

Columns and labels:
Histone deacetylase 3 = Histone deacetylase 3 (Homo sapiens, UniProt O15379); assay: Inhibition of recombinant human HDAC3 expressed in SF9 baculoviral system using FAM-labeled acetylated peptide as substrate by EMSA
How it was run: (§1)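 Full-length recombinant human enzyme from an Sf9 baculovirus system, in 100 mM HEPES pH 7.5 with 25 mM KCl, 0.1% BSA, 0.01% Triton X-100 and 1% DMSO. Final enzyme was 0.5 nM for HDAC3, 60 nM for HDAC6 and 5.0 nM for HDAC8. FAM-acetylated peptide was 1 μM. The read-out was product/(substrate+product) by microfluidic mobility shift, with inhibition set against DMSO and no-enzyme controls (quadruplicate). Compounds were tested at 12 threefold-spaced concentrations, and IC50 came from a four-parameter sigmoid fit.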

Histone deacetylase 8 = target: T1, Histone deacetylase 8 (Homo sapiens, UniProt Q9BY41); assay: Inhibition of recombinant human HDAC8 expressed in SF9 baculoviral system using FAM-labeled acetylated peptide as substrate by EMSA; how it was run: as §1
T1 sequence (Q9BY41 whole entry): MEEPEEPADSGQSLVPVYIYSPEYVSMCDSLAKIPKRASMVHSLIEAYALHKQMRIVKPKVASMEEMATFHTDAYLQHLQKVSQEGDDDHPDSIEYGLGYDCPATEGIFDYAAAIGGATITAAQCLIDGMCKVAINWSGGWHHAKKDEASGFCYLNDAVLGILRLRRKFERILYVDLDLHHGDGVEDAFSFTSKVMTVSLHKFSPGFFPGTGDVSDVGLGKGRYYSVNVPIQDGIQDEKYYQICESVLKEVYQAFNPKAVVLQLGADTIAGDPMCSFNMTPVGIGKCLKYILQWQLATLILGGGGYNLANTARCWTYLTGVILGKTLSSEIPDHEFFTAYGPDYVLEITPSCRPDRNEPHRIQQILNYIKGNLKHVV

Histone deacetylase 11 = target: T2, Histone deacetylase 11 (Homo sapiens, UniProt Q96DB2); assay: Inhibition of recombinant human HDAC11 expressed in SF9 baculoviral system using FAM-labeled acetylated peptide as substrate by EMSA
T2 sequence (Q96DB2 whole entry): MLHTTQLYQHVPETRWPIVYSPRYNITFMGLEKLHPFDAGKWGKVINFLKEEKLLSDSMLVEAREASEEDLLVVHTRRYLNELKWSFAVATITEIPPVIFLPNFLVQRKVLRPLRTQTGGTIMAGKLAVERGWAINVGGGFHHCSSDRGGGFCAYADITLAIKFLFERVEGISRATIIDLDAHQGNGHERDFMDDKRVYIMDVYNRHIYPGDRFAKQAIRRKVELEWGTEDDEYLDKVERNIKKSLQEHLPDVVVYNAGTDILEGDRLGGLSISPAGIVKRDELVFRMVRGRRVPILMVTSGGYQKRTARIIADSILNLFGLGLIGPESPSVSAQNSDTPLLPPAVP
How it was run: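 Full-length human HDAC11 (Sf9-expressed), 10 nM final, in 100 mM HEPES pH 7.5, 25 mM KCl, 0.1% BSA, 0.01% Triton X-100, 1% DMSO. FAM-acetylated peptide substrate at 100 μM, mobility-shift read-out. Product/(substrate + product) converted to % inhibition. IC50 from a four-parameter fit; dose-response spans 12 threefold dilutions from 30.0 μM.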

[1] = target: T3, Protein deacetylase HDAC6 (Homo sapiens, UniProt Q9UBN7); assay: Inhibition of recombinant human HDAC6 expressed in SF9 baculoviral system using FAM-labeled acetylated peptide as substrate by EMSA; how it was run: as §1
T3 sequence (Q9UBN7 whole entry): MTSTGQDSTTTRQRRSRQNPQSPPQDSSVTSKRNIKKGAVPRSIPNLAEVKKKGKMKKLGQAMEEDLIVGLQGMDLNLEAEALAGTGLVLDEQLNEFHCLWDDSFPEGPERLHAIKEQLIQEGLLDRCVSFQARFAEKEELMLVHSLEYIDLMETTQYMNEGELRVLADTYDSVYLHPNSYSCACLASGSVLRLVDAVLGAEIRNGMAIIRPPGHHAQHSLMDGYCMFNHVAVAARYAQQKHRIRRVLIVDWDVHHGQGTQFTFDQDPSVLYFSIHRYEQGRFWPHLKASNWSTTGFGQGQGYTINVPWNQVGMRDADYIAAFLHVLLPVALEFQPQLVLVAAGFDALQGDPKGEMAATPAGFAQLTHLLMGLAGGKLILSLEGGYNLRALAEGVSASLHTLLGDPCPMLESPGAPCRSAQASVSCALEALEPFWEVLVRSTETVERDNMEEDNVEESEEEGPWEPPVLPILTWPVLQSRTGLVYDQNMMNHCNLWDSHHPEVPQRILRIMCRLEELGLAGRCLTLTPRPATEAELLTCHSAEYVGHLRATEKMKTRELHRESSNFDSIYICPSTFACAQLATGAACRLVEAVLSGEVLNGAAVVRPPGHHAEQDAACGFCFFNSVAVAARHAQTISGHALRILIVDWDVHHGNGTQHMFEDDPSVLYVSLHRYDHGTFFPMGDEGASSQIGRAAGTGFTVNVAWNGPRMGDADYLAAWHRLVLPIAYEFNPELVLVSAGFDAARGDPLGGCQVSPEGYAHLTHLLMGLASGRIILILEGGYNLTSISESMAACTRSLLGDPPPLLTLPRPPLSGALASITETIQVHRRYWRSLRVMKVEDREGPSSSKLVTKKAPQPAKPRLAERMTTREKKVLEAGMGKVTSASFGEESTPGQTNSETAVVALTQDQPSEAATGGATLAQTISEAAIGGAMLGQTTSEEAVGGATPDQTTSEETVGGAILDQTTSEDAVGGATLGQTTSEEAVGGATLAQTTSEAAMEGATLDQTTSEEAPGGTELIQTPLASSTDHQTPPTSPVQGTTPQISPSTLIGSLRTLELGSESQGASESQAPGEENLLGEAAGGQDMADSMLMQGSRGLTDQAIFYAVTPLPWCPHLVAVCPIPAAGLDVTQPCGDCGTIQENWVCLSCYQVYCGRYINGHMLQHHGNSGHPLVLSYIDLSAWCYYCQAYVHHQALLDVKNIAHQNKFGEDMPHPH

[2] = Cytotoxicity against mouse KPC monolayer cells assessed as reduction in tumor spheroid intensity after 72 hrs by Alamar Blue assay; type: functional, cell-based
How it was run: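 Monolayer proliferation of STR-authenticated, mycoplasma-checked patient-derived PDAC lines and mouse KPC cells. Plated at 2000 cells/well, treated 72 h, read by alamarBlue. At least triplicate, n = 3–5.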

[3] = Intrinsic clearance in ICR/CD1 mouse hepatocytes assessed per million cells at 1 uM up to 120 mins by LC-MS/MS analysis; type: ADME, cell-based, Hepatocyte; details: 2 h
[4] = Half life in ICR/CD1 mouse hepatocytes at 1 uM up to 120 mins by LC-MS/MS analysis; type: ADME, cell-based, Hepatocyte; details: 2 h

Histone deacetylase 3, sequence (O15379 whole entry): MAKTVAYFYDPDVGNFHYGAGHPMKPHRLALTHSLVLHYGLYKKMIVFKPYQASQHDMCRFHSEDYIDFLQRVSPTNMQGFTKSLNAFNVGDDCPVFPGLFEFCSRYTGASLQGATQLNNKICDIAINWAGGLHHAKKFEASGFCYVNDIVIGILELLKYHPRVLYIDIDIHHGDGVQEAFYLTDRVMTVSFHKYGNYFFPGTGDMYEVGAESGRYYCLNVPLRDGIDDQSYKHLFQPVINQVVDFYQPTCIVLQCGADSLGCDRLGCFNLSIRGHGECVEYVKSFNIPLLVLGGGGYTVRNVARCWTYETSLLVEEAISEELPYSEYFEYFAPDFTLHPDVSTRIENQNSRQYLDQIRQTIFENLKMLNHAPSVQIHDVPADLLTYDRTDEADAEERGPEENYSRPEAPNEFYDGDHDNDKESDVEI

Compound | IC50 (Histone deacetylase 3) | IC50 (Histone deacetylase 8) | IC50 (Histone deacetylase 11) | IC50 [1] | IC50 [2] | CLH [3] | t1/2 [4]
CC(C)(C)c1ccc(CN(C(=O)CN(Cc2ccccc2C(F)(F)F)S(=O)(=O)c2ccc(F)c(F)c2)c2ccc(C(=O)NO)cc2)cc1 | > 1000 nM | > 1000 nM | 254 nM | 362 nM |  |  | 
O=C(NO)c1ccc(N(Cc2ccc(C(F)(F)F)cc2)C(=O)CN(Cc2ccccc2C(F)(F)F)S(=O)(=O)c2ccc(F)cc2F)cc1 | > 1000 nM | > 1000 nM | 346 nM | 151 nM |  |  | 
CC(C)(C)c1ccc(CN(C(=O)CN(Cc2ccccc2C(F)(F)F)S(=O)(=O)c2ccc(F)cc2F)c2ccc(C(=O)NO)cc2)cc1 | > 1000 nM | > 1000 nM | 288 nM | 289 nM |  |  | 
O=C(NO)c1ccc(N(Cc2ccc(C(F)(F)F)cc2)C(=O)CN(Cc2ccccc2C(F)(F)F)S(=O)(=O)c2ccc(F)cc2)cc1 | > 1000 nM | > 1000 nM | 304 nM | 93 nM |  |  | 
CC(C)(C)c1ccc(CN(C(=O)CN(Cc2ccccc2C(F)(F)F)S(=O)(=O)c2ccc(F)cc2)c2ccc(C(=O)NO)cc2)cc1 | > 1000 nM | > 1000 nM | 253 nM | 230 nM |  |  | 
Cc1[nH]c2ccccc2c1CCNCc1ccc(/C=C/C(=O)NO)cc1 [PANOBINOSTAT] |  |  |  |  | 8500 nM |  | 
O=C(NO)c1ccc(N(Cc2ccc(C(F)(F)F)cc2)C(=O)CN(Cc2c(F)c(F)c(F)c(F)c2F)S(=O)(=O)c2ccc(F)cc2)cc1 | > 1000 nM | > 1000 nM | 191 nM | 86 nM |  | 37.4 µL/min | 37.1 min
O=C(NO)c1ccc(N(Cc2ccc(C(F)(F)F)cc2)C(=O)CN(Cc2ccccc2C(F)(F)F)S(=O)(=O)c2ccc(F)c(F)c2)cc1 | > 1000 nM | > 1000 nM | 396 nM | 188 nM |  |  | 
